Source: article PMC5713684 (International Journal of Nanomedicine, 2017)
No end group written: not given here. *: point of attachment. Octanoyl = CCCCCCCC(=O)*

Columns and labels:
[1] = Isothermal titration calorimetry of Ghrl with AL-free; assay type: binding; conditions: ITC, AL-free 10 mg/mL injected into Ghrl 1 mg/mL, PBS pH 7.4, 26°C, mean of n=2
Outline: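 Empty anionic liposomes (10 mg/mL in PBS pH 7.4) were injected stepwise into ghrelin (1 mg/mL in PBS) in the measuring cell. Each injection lasted 14.5 s, with 600 s spacing until steady state. Solutions were degassed beforehand, water served as reference and stirring was 300 rpm. A PBS-only blank was titrated. Heats were fitted to a cumulative model for K, ΔG, ΔH and TΔS. The titration was done twice and averaged.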

[2] = Ghrl-stability evaluation; assay type: physicochemical; conditions: Ghrl 1 mg/mL, physiological pH, 4–60°C, up to 48 hours, HPLC/UV
Outline: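 Ghrelin at 1 mg/mL was held at 4, 25, 37 and 60°C in water, PBS pH 7.4, HBSS pH 7.4 and pharmacopoeial buffers from pH 2 to 10.4 (PBS, acetate, phosphate, boric acid, borate). Samples were drawn at 0.5–6, 24 and 48 h. Remaining peptide was quantified by reversed-phase HPLC/UV on an ODS column at 37°C, using water/acetonitrile mobile phases with 0.1% TFA.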

[3] = human plasma; cited from earlier work
[4] = cited from earlier work

ghrelin (GSS(Octanoyl)FLSPEHQRVQQRKESKKPPAKLQPR; UniProt Q9UBU3 24-51, looked up) [Ghrl]
Binding coefficient K [1]: 0.875 mM⁻¹
Stability of Ghrl on prolonged heating [2]: without any degradation
plasmatic half-life t½ [3]: 9 to 13 min
isoelectric point [4]: 11.5
